What follows are compounds tested against Mitogen-activated protein kinase 10 (Rattus norvegicus, UniProt P49187) (assay: Inhibition of rat c-Jun N-terminal kinase 3).
Sequence of Mitogen-activated protein kinase 10 (P49187 whole entry): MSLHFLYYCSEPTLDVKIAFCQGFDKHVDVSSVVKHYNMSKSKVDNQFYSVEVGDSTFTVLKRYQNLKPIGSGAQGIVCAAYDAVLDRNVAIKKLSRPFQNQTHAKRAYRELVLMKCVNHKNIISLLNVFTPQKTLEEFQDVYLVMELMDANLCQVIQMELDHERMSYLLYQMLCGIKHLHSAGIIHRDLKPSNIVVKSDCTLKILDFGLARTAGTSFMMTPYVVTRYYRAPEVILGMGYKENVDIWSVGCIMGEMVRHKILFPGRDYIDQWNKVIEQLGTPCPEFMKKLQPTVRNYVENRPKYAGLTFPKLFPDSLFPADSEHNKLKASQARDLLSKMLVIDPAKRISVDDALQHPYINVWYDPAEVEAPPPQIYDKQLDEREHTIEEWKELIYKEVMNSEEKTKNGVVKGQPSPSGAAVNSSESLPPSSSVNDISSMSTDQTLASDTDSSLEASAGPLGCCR
In short: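 GST-JNK3 was preactivated overnight at room temperature with GST-JNKK2 and ATP-γ-S, then dialysed. The enzyme (0.5 µg) was incubated with biotinylated GST-c-Jun (1 µg) and 2 µM ³³P-γ-ATP in 50 mM Tris-HCl pH 8.0, 10 mM MgCl₂, 1 mM DTT and 100 µM NaVO₄ for 120 min at room temperature. Reaction stopped with EDTA; phosphorylation detected by streptavidin SPA beads and scintillation counting. Values from triplicates.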
In the case of `N#CC(c1ccnc(NCCc2c[nH]cn2)n1)c1nc2ccccc2s1` (stereo not drawn), the IC50 is reported as 0.08 µM. In the case of `Cc1cc(C(C#N)c2nc3ccccc3s2)nc(Cl)n1` (stereo not drawn) [(2Z)-1,3-benzothiazol-2(3H)-ylidene(2-chloro-6-methylpyrimidin-4-yl)acetonitrile], the IC50 is reported as over 5 µM. In the case of `N#CC(c1ccnc(Cl)n1)c1nc2ccccc2s1` (stereo not drawn) [(2Z)-1,3-benzothiazol-2(3H)-ylidene(2-chloropyrimidin-4-yl)acetonitrile], the IC50 is reported as 0.25 µM. `N#CC(c1cccc(Cl)n1)c1nc2ccccc2s1` (stereo not drawn) [(2Z)-1,3-benzothiazol-2(3H)-ylidene(6-chloropyridin-2-yl)acetonitrile] was tested, and the IC50 was over 5 µM. Compound `N#CC(c1ccncn1)c1nc2ccccc2s1` (stereo not drawn) [(2Z)-1,3-benzothiazol-2(3H)-ylidene(pyrimidin-4-yl)acetonitrile] has an IC50 of over 5 µM. Work on `N#CC(c1nc2ccccc2[nH]1)c1nc(Cl)ncc1Br` (stereo not drawn) [(5-Bromo-2-chloro-pyrimidin-4-yl)-(1,3-dihydro-benzoimidazol-2-ylidene)-acetonitrile] yielded an IC50 of over 5 µM. `CCOC(=O)C(c1ccnc(Cl)n1)c1nc2ccccc2s1` (stereo not drawn) [[3H-Benzothiazol-(2Z)-ylidene]-(2-chloro-pyrimidin-4-yl)-acetic acid ethyl ester] was tested, and the IC50 was over 5 µM. For `CCCN(CCC)c1nccc(C(C#N)c2nc3ccccc3s2)n1` (stereo not drawn) [[3H-Benzothiazol-(2Z)-ylidene]-(2-dipropylamino-pyrimidin-4-yl)-acetonitrile], the IC50 was over 5 µM. Compound `N#CC(c1ccnc(NCCc2ccccc2)n1)c1nc2ccccc2s1` (stereo not drawn) [[3H-Benzothiazol-(2Z)-ylidene]-(2-phenethylamino-pyrimidin-4-yl)-acetonitrile] has an IC50 of over 5 µM. `CCCNc1nccc(C(C#N)c2nc3ccccc3s2)n1` (stereo not drawn) [[3H-Benzothiazol-(2Z)-ylidene]-(2-propylamino-pyrimidin-4-yl)-acetonitrile] was tested, and the IC50 was over 5 µM. With `Cc1ccc(CCNc2nccc(C(C#N)c3nc4ccccc4s3)n2)cc1` (stereo not drawn) [[3H-Benzothiazol-(2Z)-ylidene]-[2-(2-p-tolyl-ethylamino)-pyrimidin-4-yl]-acetonitrile] the IC50 was over 5 µM. For `N#CC(c1ccnc(NCCc2ccccn2)n1)c1nc2ccccc2s1` (stereo not drawn) [[3H-Benzothiazol-(2Z)-ylidene]-[2-(2-pyridin-2-yl-ethylamino)-pyrimidin-4-yl]-acetonitrile], the IC50 was 0.25 µM. With `N#CC(c1ccnc(NCCc2ccc(Cl)c(Cl)c2)n1)c1nc2ccccc2s1` (stereo not drawn) [[3H-Benzothiazol-(2Z)-ylidene]-{2-[2-(3,4-dichloro-phenyl)-ethylamino]-pyrimidin-4-yl}-acetonitrile] the IC50 was over 5 µM. For `N#CC(c1ccnc(NCCc2cccc(Cl)c2)n1)c1nc2ccccc2s1` (stereo not drawn) [[3H-Benzothiazol-(2Z)-ylidene]-{2-[2-(3-chloro-phenyl)-ethylamino]-pyrimidin-4-yl}-acetonitrile], the IC50 was over 5 µM. `N#CC(c1ccnc(NCCc2ccc(Br)cc2)n1)c1nc2ccccc2s1` (stereo not drawn) [[3H-Benzothiazol-(2Z)-ylidene]-{2-[2-(4-bromo-phenyl)-ethylamino]-pyrimidin-4-yl}-acetonitrile] was tested, and the IC50 was over 5 µM. `N#CC(c1ccnc(NCCc2ccc(F)cc2)n1)c1nc2ccccc2s1` (stereo not drawn) [[3H-Benzothiazol-(2Z)-ylidene]-{2-[2-(4-fluoro-phenyl)-ethylamino]-pyrimidin-4-yl}-acetonitrile] gave an IC50 of over 5 µM. In the case of `N#CC(c1ccnc(NCc2nnn[nH]2)n1)c1nc2ccccc2s1` (stereo not drawn) [[3H-Benzothiazol-(2Z)-ylidene]-{2-[(1H-tetrazol-5-ylmethyl)-amino]-pyrimidin-4-yl}-acetonitrile], the IC50 is reported as over 5 µM. `N#CC(c1ccnc(NCCc2ccc(N)cc2)n1)c1nc2ccccc2s1` (stereo not drawn) [{2-[2-(4-Amino-phenyl)-ethylamino]-pyrimidin-4-yl}-[3H-benzothiazol-(2Z)-ylidene]-acetonitrile] gave an IC50 of 0.08 µM.
